# Experiments:
# human TRPA1 [1] = molecular target: T1, human TRPA1 (Homo sapiens, UniProt O75762); assay: Whole-cell patch clamp of TRPA1 currents in HEK293T cells; type: cell-based
# human TRPA1 [2] = molecular target: T1, human TRPA1; assay: Cell-attached single-channel recordings of TRPA1 in HEK293T cells; type: cell-based; settings: −60 mV; 100 μM AITC alone, or with 5 μM PHL-B
# human TRPV1 = human TRPV1 (Homo sapiens, UniProt Q8NER1); assay: Compound selectivity fluorescence-based Ca2+ assay, capsaicin-stimulated TRPV1; type: cell-based; settings: 10 μM capsaicin; PHL-B 0.1-10 μM; capsazepine 1 μM
# TRPA1 channels = settings: read-out: EC50 (activation of TRPA1 channels); cited from earlier work
# rat TRPM8 = rat TRPM8 (Rattus norvegicus, UniProt Q8R455); assay: Compound selectivity fluorescence-based Ca2+ assay, menthol-stimulated TRPM8; type: cell-based; settings: 30 μM menthol; PHL-B different concentrations; sesamin 20 μM
# Method in brief: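 HEK293T cells were cotransfected with rat TRPM8 and GCaMP6s and assayed after 48 h with GCaMP6s fluorescence. Channels were activated with 30 μM menthol; 20 μM sesamin served as the reference inhibitor. Read-out F/F0; N = 3–5 independent experiments.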
# [3] = 100 μM AITC alone, or 100 μM AITC + 5 μM PHL-B, voltage ramp
# T1 sequence (O75762 whole entry): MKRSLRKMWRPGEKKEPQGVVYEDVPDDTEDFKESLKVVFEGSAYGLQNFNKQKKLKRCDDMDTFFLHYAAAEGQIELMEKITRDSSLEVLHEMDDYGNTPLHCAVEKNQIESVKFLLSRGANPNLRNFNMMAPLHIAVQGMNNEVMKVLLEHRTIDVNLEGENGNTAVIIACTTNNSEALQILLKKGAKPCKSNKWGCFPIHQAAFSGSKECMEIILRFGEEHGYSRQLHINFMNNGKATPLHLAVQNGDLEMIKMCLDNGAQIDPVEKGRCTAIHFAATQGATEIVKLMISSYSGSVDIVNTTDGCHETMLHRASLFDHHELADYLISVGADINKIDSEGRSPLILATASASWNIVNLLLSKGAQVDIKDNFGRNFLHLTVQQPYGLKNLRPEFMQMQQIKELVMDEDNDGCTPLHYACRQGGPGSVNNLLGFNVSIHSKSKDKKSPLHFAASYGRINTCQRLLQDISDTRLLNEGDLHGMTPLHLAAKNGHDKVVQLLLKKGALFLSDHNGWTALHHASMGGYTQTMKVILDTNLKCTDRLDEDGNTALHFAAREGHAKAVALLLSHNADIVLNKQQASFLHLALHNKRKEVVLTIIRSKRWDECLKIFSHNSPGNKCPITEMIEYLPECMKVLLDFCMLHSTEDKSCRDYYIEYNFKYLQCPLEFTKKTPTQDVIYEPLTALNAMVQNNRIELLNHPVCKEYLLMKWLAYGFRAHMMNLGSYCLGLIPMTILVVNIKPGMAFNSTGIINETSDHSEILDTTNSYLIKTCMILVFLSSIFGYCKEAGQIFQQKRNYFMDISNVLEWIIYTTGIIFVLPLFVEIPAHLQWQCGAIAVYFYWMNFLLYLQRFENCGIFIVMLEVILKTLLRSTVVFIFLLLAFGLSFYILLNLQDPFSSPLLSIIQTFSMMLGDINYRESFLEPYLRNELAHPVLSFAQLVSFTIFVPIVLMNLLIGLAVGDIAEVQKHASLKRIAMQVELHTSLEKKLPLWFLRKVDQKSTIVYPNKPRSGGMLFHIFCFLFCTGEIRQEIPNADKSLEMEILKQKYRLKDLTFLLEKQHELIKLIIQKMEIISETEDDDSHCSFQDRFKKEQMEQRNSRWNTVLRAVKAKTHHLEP
# rat TRPM8, sequence (Q8R455 whole entry): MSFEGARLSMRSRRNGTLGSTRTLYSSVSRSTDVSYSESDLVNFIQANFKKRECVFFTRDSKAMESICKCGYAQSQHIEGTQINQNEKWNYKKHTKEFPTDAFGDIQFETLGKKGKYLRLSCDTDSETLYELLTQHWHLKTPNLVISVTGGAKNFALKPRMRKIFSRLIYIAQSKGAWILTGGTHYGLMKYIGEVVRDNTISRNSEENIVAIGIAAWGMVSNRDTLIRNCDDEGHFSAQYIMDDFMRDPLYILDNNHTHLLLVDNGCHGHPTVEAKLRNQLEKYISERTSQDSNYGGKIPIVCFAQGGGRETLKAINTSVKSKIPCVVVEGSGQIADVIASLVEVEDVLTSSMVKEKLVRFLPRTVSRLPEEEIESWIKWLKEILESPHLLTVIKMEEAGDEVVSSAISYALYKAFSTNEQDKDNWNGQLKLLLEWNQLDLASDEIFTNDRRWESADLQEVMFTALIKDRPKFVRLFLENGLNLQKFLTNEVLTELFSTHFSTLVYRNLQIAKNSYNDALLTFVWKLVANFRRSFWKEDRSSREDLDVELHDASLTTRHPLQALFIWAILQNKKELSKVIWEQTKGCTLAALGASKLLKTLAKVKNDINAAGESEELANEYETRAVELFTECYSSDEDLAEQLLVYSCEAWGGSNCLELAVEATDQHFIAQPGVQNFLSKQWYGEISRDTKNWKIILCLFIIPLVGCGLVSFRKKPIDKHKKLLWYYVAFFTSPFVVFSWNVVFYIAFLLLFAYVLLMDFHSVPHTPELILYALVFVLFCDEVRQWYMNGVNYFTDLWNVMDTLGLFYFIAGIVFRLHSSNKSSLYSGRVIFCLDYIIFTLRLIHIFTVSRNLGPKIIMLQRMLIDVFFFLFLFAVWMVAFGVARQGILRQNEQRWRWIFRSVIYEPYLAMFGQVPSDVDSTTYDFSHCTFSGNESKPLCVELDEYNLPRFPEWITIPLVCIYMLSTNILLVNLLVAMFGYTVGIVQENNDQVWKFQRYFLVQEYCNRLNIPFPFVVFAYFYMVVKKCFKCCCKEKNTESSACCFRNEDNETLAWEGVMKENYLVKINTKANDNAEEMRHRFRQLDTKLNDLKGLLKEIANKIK
# human TRPV1, sequence (Q8NER1 whole entry): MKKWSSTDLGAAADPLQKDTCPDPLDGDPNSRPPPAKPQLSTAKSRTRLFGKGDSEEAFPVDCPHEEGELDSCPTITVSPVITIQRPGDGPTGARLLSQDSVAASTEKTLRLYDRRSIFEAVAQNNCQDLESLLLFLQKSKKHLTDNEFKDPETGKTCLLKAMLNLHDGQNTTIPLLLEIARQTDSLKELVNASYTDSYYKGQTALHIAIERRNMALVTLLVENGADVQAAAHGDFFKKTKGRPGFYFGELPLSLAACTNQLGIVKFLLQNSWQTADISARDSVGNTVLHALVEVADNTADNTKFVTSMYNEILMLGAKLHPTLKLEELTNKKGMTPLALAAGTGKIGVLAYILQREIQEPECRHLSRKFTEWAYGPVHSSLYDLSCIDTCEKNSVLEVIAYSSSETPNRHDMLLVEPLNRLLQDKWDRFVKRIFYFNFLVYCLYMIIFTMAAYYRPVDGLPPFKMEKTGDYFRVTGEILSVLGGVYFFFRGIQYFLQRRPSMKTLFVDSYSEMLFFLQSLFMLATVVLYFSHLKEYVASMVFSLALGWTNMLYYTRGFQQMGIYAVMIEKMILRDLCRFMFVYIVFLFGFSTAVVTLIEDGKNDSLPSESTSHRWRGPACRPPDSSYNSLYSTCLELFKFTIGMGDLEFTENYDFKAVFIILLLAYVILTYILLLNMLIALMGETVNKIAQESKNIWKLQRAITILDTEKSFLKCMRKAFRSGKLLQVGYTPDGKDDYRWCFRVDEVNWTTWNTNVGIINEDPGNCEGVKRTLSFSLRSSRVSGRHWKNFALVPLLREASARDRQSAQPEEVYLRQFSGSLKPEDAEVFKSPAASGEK
compound,measurement,setting,value
"C=CCN=C=S [AITC, allyl isothiocyanate]",current density at +50 mV,human TRPA1 [1]; [3],30.5 ± 2.9 pA/pF
same,current density at −100 mV,human TRPA1 [1]; [3],−91.73 ± 11.47 pA/pF
same,τoff (time course of recovery),"human TRPA1 [1]; −60 mV, 100 μM AITC, or 100 μM AITC + 5 μM PHL-B",28.6 ± 3.4 ms
same,fold increase of channel open probability (PO) over basal,human TRPA1 [2],approximately 150 fold
"Oc1cc2c(cc1O)CN(C(=S)NCCc1ccc(Cl)cc1)CCC2 [Capsazepine, capsazepine]",effect on capsaicin-induced normalized fluorescence (TRPV1),human TRPV1,fully abolished
CC(C)c1cc2c(c(O)c1O)[C@@]13CCCC(C)(C)[C@@H]1C[C@@H]2OC3=O [carnosol],EC50,TRPA1 channels,~12 µM
c1cc2c(cc1[C@H]1OC[C@H]3[C@@H]1CO[C@@H]3c1ccc3c(c1)OCO3)OCO2 [sesamin],effect on menthol-induced Ca2+ influx (TRPM8),rat TRPM8,practically inhibited all

# Source: article PMC12409571 (ACS Omega, 2025)
